Screening results (PubChem BioAssay)
The list is not random: actives were taken first. Their share in the collection is about 6.8%.
ALR H2O2 inh – inhibitors of human ALR sulfhydryl oxidase, primary screen, biochemical, H2O2 detection, HRP-luminol luminescence, single point; inhibition, % (test concentration not listed); 3.8% of 290,000 active; FAD-linked sulfhydryl oxidase ALR (Homo sapiens), P55789; purified ALR, DTT oxidation;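 active = mean replicate inhibition above about 79%, with every replicate also reaching it, limit read from the data; inconclusive = only one of the two criteria met; inactive = mean below limit and not every replicate reaching it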
Target sequence (P55789 whole entry, looked up): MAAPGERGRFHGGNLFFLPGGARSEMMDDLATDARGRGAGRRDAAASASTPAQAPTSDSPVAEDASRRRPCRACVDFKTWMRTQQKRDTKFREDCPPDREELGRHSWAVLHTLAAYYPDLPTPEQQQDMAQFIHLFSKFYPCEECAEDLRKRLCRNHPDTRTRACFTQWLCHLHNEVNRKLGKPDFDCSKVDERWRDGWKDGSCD
HSF-1 act – HSF-1 activators, primary screen, NIH3T3-HGL cells, MG132 stress, luminescence, single point. AID 504408, 2011. NIH3T3-HGL HSF-1 luciferase reporter, 8 h; 100% = twice DMSO control signal. 1.7% of 300,000 active. activation, % at 9 µM;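 active = mean replicate activation of at least 50% with a set share of replicates each reaching 50%; inconclusive = only one of those two conditions met; inactive = mean below 50% and too few replicates reaching it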;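 also: 0% = median of the neutral control wells and 100% = twice that signal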
HSF1 inh – HSF1 inhibitors in luciferase reporter cells, primary screen, cell-based, NIH3T3, luminescence. NIH3T3-HGL HSE-luciferase, MG132-induced, luminescence 8 h; hits give low values. AID 2098, 2009. 0.77% of 300,000 active. activity change, negative = inhibition, % at 7.5 µM (by protocol);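 active = more than half of replicate wells show activity change below -50%, luminescence cut by over half; inconclusive = some wells, but at most half, below -50%; inactive = no replicate well below -50%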;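 also: luciferase reports HSF-1 transcriptional activity via heat shock element; 0% = median of DMSO wells and -100% = zero luminescence signal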
core dimer inh – inhibitors of HCV core protein dimerization, primary screen, biochemical, TR-FRET, high-throughput. TR-FRET GST/Flag-core106 dimerization, 1536-well. 0.33% of 300,000 active. inhibition, % at 5 µM;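 active = inhibition above the mean of all tested compounds plus 3 SD, set per screening campaign, cut at about 45% in these data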
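Assay system – GST-tagged and Flag-tagged HCV core protein residues 1-106 · Quantity – core106 proteins, GST 13.5 nM and Flag 17 nM · Benchmarks – unlabelled core106 and no-GST-core106 wells · Read-out basis – percent inhibition of core106 dimerization signal · Detection – time-resolved FRET, ex 340 nm, em 617 and 671 nm · Schedule – 4 h at 22.5 °C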
PHOSPHO1 block – PubChem AID 1565. inhibition, % at 13.3 µM. recombinant PHOSPHO1, absorbance phosphatase assay. 1.1% of 290,000 active. Phosphoethanolamine/phosphocholine phosphatase (Homo sapiens), Q8TCT1; in the data active = inhibition above about 60%
Target sequence (Q8TCT1 whole entry, looked up): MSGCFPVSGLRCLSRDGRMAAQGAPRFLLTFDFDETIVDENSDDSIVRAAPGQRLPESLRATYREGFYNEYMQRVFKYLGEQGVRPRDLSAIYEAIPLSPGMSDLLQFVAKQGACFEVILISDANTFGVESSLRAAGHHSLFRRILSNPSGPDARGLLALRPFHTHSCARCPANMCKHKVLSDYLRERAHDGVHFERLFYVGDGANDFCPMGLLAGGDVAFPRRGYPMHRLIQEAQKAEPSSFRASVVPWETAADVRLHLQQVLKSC
AI-2 QS modul – Vibrio harveyi AI-2 quorum sensing modulators, primary screen, JMH597 strain, luminescence/OD600 ratio; Vibrio harveyi JMH597 AI-2 luminescence/OD600 ratio, 9 h; hits give low values; strain lacks LuxN and CqsS sensors; 0 = neutral-control median; activity change, % at 7.5 µM; 0.4% of 300,000 active; in the data active = activity change below about -75%, passing the limit was not always enough; inconclusive = no clear call, values can overlap the other calls;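 also: luminescence divided by OD600 gain over 9 h not by final OD600 alone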
Active calls of the source: *; u = inconclusive; x = no result given.

SMILES	ALR H2O2 inh	HSF-1 act	HSF1 inh	core dimer inh	PHOSPHO1 block	AI-2 QS modul
CCC(C(=O)OCC(=O)Nc1ccc(SC(F)F)cc1)c1ccccc1 (configuration not stated)	x	0	-2	x	7	-89*
CCOc1ccc(NC(=O)CCNC(=O)C2CCN(S(=O)(=O)c3ccccc3)CC2)cc1	2	8	7	-3	12	8
CC(=O)Nc1ccc(N(C(=O)Cc2cccs2)C(C(=O)NC2CCCC2)c2ccncc2)cc1 (configuration not stated)	-20	-1	-4	6	60	27
CCOc1ccc(-c2n[nH]c(=S)n2Cc2ccccc2)cc1	x	-3	-11	12	-92	0
O=C(CCCc1nc(-c2ccc(Cl)cc2)no1)NC1CCCC1	-1	35	11	-1	4	15
Cc1ccc(C(CC(=O)N2CCOCC2)c2ccco2)cc1 (configuration not stated)	x	-3	3	6	10	12
CCOC(=O)COn1c(=O)c(=O)n(O)c2ccccc21	100*	-5	-13	-9	4	26
COCC(=O)N1CCC(Oc2ccc(C(=O)N[C@H](C(=O)OC)C(C)C)cc2)CC1	x	2	2	-5	19	20
Cc1ccc(Nc2nnc(C)c3ccccc23)c(C)c1	6	1	0	-3	x	5
COC(=O)c1ccccc1NC(=O)CCn1c(=O)oc2ccccc21	6	7	7	10	37	16
Cc1cccc(C(=O)N[C@H](C(=O)NCCc2ccc(S(N)(=O)=O)cc2)C(C)C)c1	x	12	-1	8	28	16
Cc1nc(Nc2nc(CSc3ccc(Cl)cc3)cc(=O)[nH]2)nc2ccccc12	-4	61*	17	24	-14	-4
CC(CCc1ccccc1)NC(=O)CN1CCN(Cc2ccc(Cl)cc2)C1=O (configuration not stated)	x	4	4	-5	-5	14
c1ccc(-c2ccc(-c3ccncn3)cc2)cc1	-8	44	9	0	x	-9
Nc1cccc2c1C(=O)N(CCOc1ccc(F)cc1)C2=O	-3	62*	39	0	6	9
CC(=O)Nc1ccc(SC[C@H](CC(C)C)N2CCN(CCc3ccccc3)CCC2=O)cc1	99*	-3	4	-16	40	6
O=c1oc(-c2ccc(F)cc2)nc2ccsc12	83*	1	3	32	15	10
Cn1nc([N+](=O)[O-])c(C(C#N)c2ccccn2)c(Cl)c1=O (configuration not stated)	24	35	25	-9	32	46
O=C(NCCC1=CCCCC1)c1ccc([N+](=O)[O-])cc1	x	53*	23	-7	21	12
Cc1cccc(/C(N)=N/OC(=O)c2ccoc2C)c1	3	85*	34	-19	14	20
OCOCCCn1c(C2CCCN2c2nc(-c3ccc(F)cc3)cs2)nc2cc(Cl)c(N3CCCCC3)cc21 (configuration not stated)	-2	-6	3	-21	x	23
Cc1ccc(C)c(NC(=S)N2CCC(NC(=O)c3ccco3)CC2)c1	-34	4	-5	11	-14	x
CC(=O)Nc1ccc(C2=NN(CC#N)C(=O)SC2)cc1	12	-14	-6	-5	-6	26
CC(C)c1ccc(NC2CCCN(C(=O)CCN3CCCCO3)C2)cc1 (configuration not stated)	79*	-9	-3	-4	23	11
CCOC(=O)C(C)On1c(-c2cccc(Cl)c2)nc2ccc([N+](=O)[O-])cc21 (configuration not stated)	28	42	23	-4	22	10
SMILES	ALR H2O2 inh	HSF-1 act	HSF1 inh	core dimer inh	PHOSPHO1 block	AI-2 QS modul
O=c1c2ccccc2oc2ccc(C#CC3(O)CCCCC3)cc12	-3	-87	-86*	-14	x	35
C=CCn1c(N)cc(=O)nc1SCC(=O)Nc1ccc(C(=O)OCC)cc1	99*	19	0	-4	-36	17
CCOC(=O)c1c2ccccc2[n+]([O-])n1[C@@H](C)C(N)=O	22	4	4	-6	x	2
O=[N+]([O-])c1ccc(CNc2ccc(F)cc2)s1	99*	4	7	9	34	-2
O=C(/C=C/c1ccccc1[N+](=O)[O-])c1ccc(F)cc1	98*	38	15	1	26	10
Cc1ccc(NC2CCCN(C(=O)CCC3=NNC(=O)CC3)C2)cc1C (configuration not stated)	98*	-5	4	-7	37	-1
COC(=O)/C(=C(/F)Sc1cc(C)c(O)c(C)c1)C(F)(F)F	x	8	5	-1	64*	20
CCc1nnc(NC(=O)[C@@H](NC(=O)c2cccc(S(=O)(=O)N(CC)CC)c2)C(C)C)s1	-4	14	-2	-5	-6	13
Cc1nn(C)c(N)c1[N+](=O)[O-]	-6	13	-9	2	3	7
CCOC(=O)N1CCC(N2C(=O)c3ccccc3C2Nc2ccc(S(=O)(=O)N3CCCCC3)cc2)CC1 (configuration not stated)	3	-15	0	4	-29	14
O=[N+]([O-])c1ccc(O)c(CN2CCCCCC2)c1	-4	3	-3	-1	34	45
CC(C)c1ccc(NS(=O)(=O)c2ccc(Cl)nc2)cc1	x	x	x	5	-18	-92*
CCN1CCCC1CNC(=O)CN(C)S(=O)(=O)c1ccc(Cl)cc1 (configuration not stated)	2	1	0	1	24	13
CN(CC(=O)Nc1cccc(F)c1)C(=O)c1cccc(-n2cccc2)c1	5	8	-5	64*	x	20
COC(=O)c1c(NC(=O)COC(=O)c2ccc(NC(=O)CC#N)cc2)sc2c1CCCCC2	-2	12	-4	62*	30	8
CC(C)c1ccc(NC(=O)CN2CCN(C(=O)C3CCCO3)CC2)cc1 (configuration not stated)	-1	-12	-4	0	8	9
N#Cc1c(SCC(=O)Nc2nc3ccccc3s2)sc2c(O)cc(=O)[nH]c12	99*	x	x	x	x	x
CCCN(CCC)C(=O)c1cc(-c2ccc3c(c2)OCO3)nc2ccccc12	-11	19	4	56*	0	-1
